Source: ChEMBL document CHEMBL3351566, “Blood schizontocidal and gametocytocidal activity of 3-hydroxy-N'-arylidenepropanehydrazonamides: a new class of antiplasmodial compounds” (J Med Chem, 2014)

What was measured:
Plasmodium falciparum [1] = assay: Antiplasmodial activity against Plasmodium falciparum 3D7 asexual blood stages after 3 days by HRP2 detection based ELISA method; format: functional, organism-based; conditions: 3D7, 72 h
In short: (§1)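 HRP2-based growth inhibition of P. falciparum asexual blood stages, 3D7 (chloroquine-sensitive) or Dd2 (multidrug-resistant). IC50 from 12 serial dilutions. Mean of at least two independent experiments, each run in duplicate.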

Plasmodium falciparum [2] = assay: Antiplasmodial activity against Plasmodium falciparum Dd2 asexual blood stages after 3 days by HRP2 detection based ELISA method; format: functional, organism-based; conditions: Dd2, 72 h; in short: as §1
L6 = assay: Cytotoxicity against rat L6 cells after 72 hrs by alamar blue assay; format: cell-based; conditions: L6, 72 h
[3] = Selectivity index, ratio of IC50 for rat L6 cells to IC50 for Plasmodium falciparum 3D7 asexual blood stages; format: toxicity, cell-based; conditions: read-out: Ratio IC50
In short: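 Selectivity index calculated as L6 cytotoxicity IC50 divided by P. falciparum 3D7 IC50, using unrounded cytotoxicity values.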

Plasmodium falciparum [4] = assay: Gametocytocidal activity against transgenic Plasmodium falciparum NF54-pfs16-GFP late stage gametocytes after 72 hrs by mitotracker red CM-H2XRos dye based confocal imaging assay; format: functional, organism-based; conditions: NF54, 72 h
In short: (§2)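 Late-stage gametocytes stained with MitoTracker Red, imaged, and scored by viable elongated MTR-positive morphology. % inhibition set relative to a puromycin 100% inhibition control. Compounds in 4% DMSO, top concentration 120 or 40 μM. IC50 from 21 serial dilutions. Mean of two independent experiments, each in duplicate.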

Plasmodium berghei [5] = assay: Antiplasmodial activity against Plasmodium berghei infected in mouse assessed as reduction in parasitemia level at 50 mg/kg, po dosed once daily for 4 days on 4, 24, 48 and 72 hrs post infection and measured on day 4; format: functional
In short: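 Peters 4-day test in P. berghei-infected mice, n = 3 per group. 50 mg/kg given orally once daily at 4, 24, 48 and 72 h postinfection. Dosed as a solution or suspension in 70/30 Tween 80/ethanol diluted 10× with water. Parasitemia read from blood taken on day 4 (96 h postinfection), expressed as % reduction versus an infected untreated control.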

Plasmodium berghei [6] = assay: Antiplasmodial activity against Plasmodium berghei infected in mouse assessed as […] in mouse survival at 50 mg/kg, po dosed once daily for 4 days on 4, 24, 48 and 72 hrs post infection and measured on day 4 (reference value: 4 days); format: functional
In short: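 Standard Peters 4-day test in P. berghei-infected mice (n = 3 per group), dosed orally at 4, 24, 48 and 72 h post-infection. Compound was dissolved or suspended in 70/30 Tween 80/ethanol and diluted 10× with water. Blood for parasitemia was taken on day 4 (96 h). Survival was given as mean days, with parasite-free at day 30 taken as cure. Untreated infected controls were euthanized on day 4.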

[7] = Plasma concentration in Plasmodium berghei infected mouse at 50 mg/kg, po dosed once daily for 4 days on 4, 24, 48 and 72 hrs post infection and measured 1 hr post dose by HPLC-MS/MS method; format: ADME, organism-based; design: dose 50 mg/kg, route oral
In short: (§3)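 P. berghei-infected mice (n = 3 per group) given oral doses in 70/30 Tween 80/ethanol diluted 10× with water, at 4, 24, 48 and 72 h postinfection. Plasma drug levels (ng/mL) measured at 1, 4 and 24 h after oral treatment.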

[8] = Plasma concentration in Plasmodium berghei infected mouse at 50 mg/kg, po dosed once daily for 4 days on 4, 24, 48 and 72 hrs post infection and measured 4 hrs post dose by HPLC-MS/MS method; format: ADME, organism-based; design: dose 50 mg/kg, route oral; in short: as §3
[9] = Plasma concentration in Plasmodium berghei infected mouse at 50 mg/kg, po dosed once daily for 4 days on 4, 24, 48 and 72 hrs post infection and measured 24 hrs post dose by HPLC-MS/MS method; format: ADME, organism-based; design: dose 50 mg/kg, route oral; in short: as §3
Plasmodium falciparum [10] = assay: Gametocytocidal activity against transgenic Plasmodium falciparum NF54-pfs16-GFP late stage gametocytes at 40 uM after 72 hrs by mitotracker red CM-H2XRos dye based confocal imaging assay; format: functional; conditions: NF54, 72 h; in short: as §2
Mus musculus [11] = assay: Toxicity in Plasmodium berghei infected mouse assessed as changes in general behaviors at 50 mg/kg, po dosed once daily for 4 days on 4, 24, 48 and 72 hrs post infection; format: organism-based; design: dose 50 mg/kg, route oral; conditions: in vivo
In short: (§4)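 P. berghei-infected mice (n = 3 per group) received four oral doses at 4, 24, 48 and 72 h post-infection. Vehicle was 70/30 Tween 80/ethanol diluted 10× with water. Mice were watched for acute toxicity signs: death, changes in general behaviour, and changes in physiological activities.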

Mus musculus [12] = assay: Toxicity in Plasmodium berghei infected mouse assessed as changes in physiological activities at 50 mg/kg, po dosed once daily for 4 days on 4, 24, 48 and 72 hrs post infection; format: organism-based; design: dose 50 mg/kg, route oral; conditions: in vivo; in short: as §4
Mus musculus [13] = assay: Toxicity in Plasmodium berghei infected mouse assessed as mouse mortality level at 50 mg/kg, po dosed once daily for 4 days on 4, 24, 48 and 72 hrs post infection; format: organism-based; design: dose 50 mg/kg, route oral; conditions: in vivo; in short: as §4
Plasmodium falciparum [14] = assay: Gametocytocidal activity against transgenic Plasmodium falciparum NF54-pfs16-GFP late stage gametocytes at 120 uM after 72 hrs by mitotracker red CM-H2XRos dye based confocal imaging assay; format: functional; conditions: NF54, 72 h; in short: as §2

Structure (SMILES) | IC50 (Plasmodium falciparum [1]) | IC50 (Plasmodium falciparum [2]) | IC50 (L6) | selectivity ratio [3] | also measured
N/C(CC(O)c1cccc2ccccc12)=N\N=C\c1ccccc1 (stereo not drawn) | 100 nM | 240 nM | 17000 nM | 170 | 
N/C(=N\N=C\c1ccccc1)C(O)c1cccc2ccccc12 (stereo not drawn) | 3000 nM | 3900 nM | 300000 nM | 100 | 
N/C(=N\N=C\c1ccccc1)C(O)c1ccc2ccccc2c1 (stereo not drawn) | > 10000 nM | > 10000 nM |  |  | 
Cc1ccc(/C=N/N=C(\N)CC(O)c2cccc3ccccc23)cc1 (stereo not drawn) | 190 nM | 62 nM | 6800 nM | 36 | 
N/C(CC(O)c1cccc2ccccc12)=N\N=C\c1ccc(C(F)(F)F)cc1 (stereo not drawn) | 110 nM | 300 nM | 26000 nM | 234 | 
COc1ccc(/C=N/N=C(\N)CC(O)c2cccc3ccccc23)cc1 (stereo not drawn) | 83 nM | 210 nM | 6300 nM | 76 | 
CCOc1cc(/C=N/N=C(\N)CC(O)c2cccc3ccccc23)ccc1O (stereo not drawn) | 250 nM | 450 nM | 4200 nM | 17 | 
N/C(CC(O)c1cccc2ccccc12)=N\N=C\c1ccc(F)cc1 (stereo not drawn) | 60 nM | 200 nM | 19000 nM | 321 | IC50 (Plasmodium falciparum [4]): 780 nM; inhibition in vivo at 50 mg/kg (Plasmodium berghei [5]): 40%; MSD (Plasmodium berghei [6]): 6.7 days; concentration at 1 h [7]: 316 ng/mL; concentration at 4 h [8]: 145 ng/mL; concentration at 24 h [9]: < 5 ng/mL
N/C(CC(O)c1cccc2ccccc12)=N\N=C\c1cccc(Br)c1 (stereo not drawn) | 91 nM | 94 nM | 3900 nM | 43 | 
N/C(CC(O)c1cccc2ccccc12)=N\N=C\c1ccc(F)cc1F (stereo not drawn) | 190 nM | 190 nM | 4200 nM | 22 | 
N/C(CC(O)c1cccc2ccccc12)=N\N=C\c1ccc(F)c(F)c1 (stereo not drawn) | 180 nM | 550 nM | 17000 nM | 95 | 
N/C(CC(O)c1cccc2ccccc12)=N\N=C\c1ccc(Cl)c(Cl)c1 (stereo not drawn) | 250 nM | 190 nM | 16000 nM | 63 | 
N/C(CC(O)c1cccc2ccccc12)=N\N=C\c1cccnc1 (stereo not drawn) | 2700 nM | 1100 nM | 22000 nM | 8 | 
N/C(CC(O)c1cccc2ccccc12)=N\N=C\c1ccco1 (stereo not drawn) | 510 nM | 380 nM | 145000 nM | 284 | 
CCC/C(=N\N=C(/N)CC(O)c1cccc2ccccc12)c1ccccc1 (stereo not drawn) | 240 nM | 610 nM | 29000 nM | 120 | 
C/C(=N\N=C(/N)CC(O)c1cccc2ccccc12)c1ccc(F)cc1 (stereo not drawn) | 400 nM | 740 nM | 34000 nM | 86 | 

Structure (SMILES) | IC50 (Plasmodium falciparum [1]) | IC50 (Plasmodium falciparum [2]) | IC50 (L6) | selectivity ratio [3] | also measured
Cc1ccc(/C=N/N=C(\N)CC(O)c2ccc3ccccc3c2)cc1 (stereo not drawn) | 540 nM | 380 nM | 103000 nM | 190 | 
N/C(CC(O)c1ccc2ccccc2c1)=N\N=C\c1ccc(C(F)(F)F)cc1 (stereo not drawn) | > 10000 nM | > 10000 nM |  |  | 
COc1ccc(/C=N/N=C(\N)CC(O)c2ccc3ccccc3c2)cc1 (stereo not drawn) | 380 nM | 620 nM | 69000 nM | 182 | 
CCOc1cc(/C=N/N=C(\N)CC(O)c2ccc3ccccc3c2)ccc1O (stereo not drawn) | 1100 nM | 1300 nM | 78000 nM | 71 | 
N/C(CC(O)c1ccc2ccccc2c1)=N\N=C\c1ccc(F)cc1 (stereo not drawn) | 2000 nM | 2500 nM | > 298000 nM | > 149 | inhibition at 40 µM (Plasmodium falciparum [10]): 25%
N/C(CC(O)c1ccc2ccccc2c1)=N\N=C\c1ccc(F)cc1F (stereo not drawn) | 4000 nM | > 10000 nM | 93000 nM | 23 | 
N/C(CC(O)c1ccc2ccccc2c1)=N\N=C\c1ccc(Cl)c(Cl)c1 (stereo not drawn) | 1900 nM | 700 nM | 100000 nM | 52 | 
N/C(CC(O)c1ccc2ccccc2c1)=N\N=C\c1cccnc1 (stereo not drawn) | > 10000 nM | > 10000 nM |  |  | 
N/C(CC(O)c1ccc2ccccc2c1)=N\N=C\c1ccco1 (stereo not drawn) | > 10000 nM | > 10000 nM |  |  | 
N/C(CC(O)c1cc2ccccc2c2ccccc12)=N\N=C\c1ccccc1 (stereo not drawn) | 16 nM | 28 nM | 6100 nM | 383 | IC50 (Plasmodium falciparum [4]): 180 nM
N/C(CC(O)c1cc2ccccc2c2ccccc12)=N\N=C\c1ccc(F)cc1 (stereo not drawn) | 8.3 nM | 11 nM | 16000 nM | 1890 | IC50 (Plasmodium falciparum [4]): 370 nM; inhibition in vivo at 50 mg/kg (Plasmodium berghei [5]): 99.6%; MSD (Plasmodium berghei [6]): 10 days; concentration at 1 h [7]: 4690 ng/mL; concentration at 4 h [8]: 3100 ng/mL; concentration at 24 h [9]: 86.1 ng/mL; Activity (Mus musculus [11]): Non-toxic; Activity (Mus musculus [12]): Non-toxic; Activity (Mus musculus [13]): Non-toxic
O[C@@H](c1cc(C(F)(F)F)nc2c(C(F)(F)F)cccc12)[C@H]1CCCCN1 (relative stereo) [(S,R)-MEFLOQUINE] |  |  | 4500 nM |  | IC50 (Plasmodium falciparum [4]): 100 nM
C[C@H]1[C@H](OC(=O)CCC(=O)O)O[C@@H]2O[C@@]3(C)CC[C@H]4[C@H](C)CC[C@@H]1[C@@]24OO3 [ARTESUNATE] |  | 2 nM | 24000 nM |  | IC50 (Plasmodium falciparum [4]): 44 nM
CCN(CC)CCCC(C)Nc1ccnc2cc(Cl)ccc12 (stereo not drawn) [CHLOROQUINE] |  |  | 78000 nM |  | inhibition at 120 µM (Plasmodium falciparum [14]): 44%
COc1cc([C@@H]2c3cc4c(cc3[C@H](O)[C@H]3COC(=O)[C@H]23)OCO4)cc(OC)c1OC [PODOFILOX] | 9200 nM | 8300 nM | 9.7 nM | 0.0016 | 
